Measured values: ChEMBL document CHEMBL3124867, “Hepatitis C replication inhibitors that target the viral NS4B protein” (J Med Chem, 2014)
In brackets after ≈: the same amount, converted by molar mass.

Columns and labels:
[1] = Half life in CD-1 mouse at 1 mg/kg, iv by LC/MS/MS analysis; format: ADME, organism-based; design: dose 1 mg/kg, route intravenous; conditions: in vivo
Summary of the method: (§1)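 Intravenous dose of 1 mg/kg in DMSO/20% HP-β-CD (10:90) (n = 4). Clearance, Vdss and t1/2 were derived from the plasma concentration–time profiles.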

[2] = Plasma protein binding in CD rat at 5 uM after 4 hrs by rapid equilibrium dialysis method; format: ADME, cell-free; conditions: read-out: PPB (converted)
Cytochrome P450 3A4 = Cytochrome P450 3A4 (Homo sapiens, UniProt P08684); experiment: Inhibition of CYP3A4 in human liver microsomes after 7 mins by LC/MS/MS analysis; format: ADME
Summary of the method: (§2)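 Cytochrome P450 isozymes 3A4, 1A2, 2C9, 2C19 and 2D6 were tested for inhibition up to 20 μM, with IC50 reported.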

[3] = Volume of distribution at steady state in CD-1 mouse at 1 mg/kg, iv by LC/MS/MS analysis; format: ADME, organism-based; design: dose 1 mg/kg, route intravenous; conditions: in vivo, read-out: Vdss; summary of the method: as §1
[4] = Oral bioavailability in CD rat at 5 mg/kg by LC/MS/MS analysis; format: ADME, organism-based; conditions: in vivo
Summary of the method: (§3)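 Oral dose of 5 mg/kg in DMSO/20% HP-β-CD (10:90), with a matching iv group for bioavailability. Plasma concentration–time profiles gave AUC0−∞ and F.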

[5] = Oral bioavailability in beagle dog at 5 mg/kg by LC/MS/MS analysis; format: ADME, organism-based, Canis lupus familiaris; conditions: in vivo; summary of the method: as §3
Cytochrome P450 1A2 = target: T1, Cytochrome P450 1A2 (Homo sapiens, UniProt P05177); experiment: Inhibition of CYP1A2 in human liver microsomes after 10 mins by LC/MS/MS analysis; format: ADME; summary of the method: as §2
T1 sequence (P05177 whole entry): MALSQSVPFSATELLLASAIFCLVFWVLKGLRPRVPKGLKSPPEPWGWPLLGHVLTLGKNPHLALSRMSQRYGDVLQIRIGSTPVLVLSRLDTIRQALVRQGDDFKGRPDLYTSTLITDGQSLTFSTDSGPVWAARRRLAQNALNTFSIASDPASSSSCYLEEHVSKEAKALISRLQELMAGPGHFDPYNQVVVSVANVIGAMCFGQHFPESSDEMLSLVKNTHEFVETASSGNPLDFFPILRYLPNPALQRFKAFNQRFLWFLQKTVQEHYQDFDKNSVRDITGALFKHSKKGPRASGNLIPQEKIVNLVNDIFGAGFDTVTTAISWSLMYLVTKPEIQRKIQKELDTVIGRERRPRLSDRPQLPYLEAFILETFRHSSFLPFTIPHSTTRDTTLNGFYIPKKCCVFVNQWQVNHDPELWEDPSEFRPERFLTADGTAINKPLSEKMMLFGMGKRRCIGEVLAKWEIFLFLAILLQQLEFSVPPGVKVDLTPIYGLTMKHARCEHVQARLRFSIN

[6] = Half life in CD rat at 1 mg/kg, iv by LC/MS/MS analysis; format: ADME, organism-based; design: dose 1 mg/kg, route intravenous; conditions: in vivo; summary of the method: as §1
[7] = Lipophilicity, log D of the compound by chromatographic analysis; format: physicochemical
Summary of the method: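 Lipophilicity was measured chromatographically and reported as ChromLogD; ≥6 replicates.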

[8] = AUC (0 to infinity) in beagle dog at 5 mg/kg, po by LC/MS/MS analysis; format: ADME, organism-based, Canis lupus familiaris; design: time infinity, dose 5 mg/kg, route oral; conditions: plasma; summary of the method: as §3
Hepatitis C virus [9] = experiment: Antiviral activity against Hepatitis C virus genotype 1a infected in human HuH7 cells after 48 hrs by luciferase reporter gene assay; format: functional, organism-based, Hepacivirus hominis; conditions: subtype 1a, Huh-7, 48 h
Liver microsome [10] = experiment: Drug metabolism in rat liver microsomes assessed as generation of reactive metabolites at 10 uM after 30 mins by glutathione-trapping assay; format: ADME; conditions: 0.5 h
Summary of the method: (§4)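 Rat and human liver microsomes were incubated with compound, and a glutathione-trapping assay was used to detect reactive metabolites.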

[11] = Displacement of [3H]-3-(1-(3-chloro-6-isopropyl-8-(trifluoromethyl)imidazo[1,2-a]pyridine-2-carbonyl)piperidin-4-yl)oxazolidin-2-one from HCV genotype 1b C-terminal His-tagged NS4B (1 to 261 aa) expressed in baculovirus infected SF9 cells after overnight incubation; design: species or system Hepatitis C virus subtype 1b
[12] = Plasma protein binding in cynomolgus monkey at 5 uM after 4 hrs by rapid equilibrium dialysis method; format: ADME, cell-free, Macaca fascicularis; conditions: read-out: PPB (converted)
[13] = Clearance in beagle dog at 1 mg/kg, iv by LC/MS/MS analysis; format: ADME, organism-based, Canis lupus familiaris; design: dose 1 mg/kg, route intravenous; conditions: in vivo; summary of the method: as §1
[14] = Plasma protein binding in CD-1 mouse at 5 uM after 4 hrs by rapid equilibrium dialysis method; format: ADME, cell-free; conditions: read-out: PPB (converted)
[15] = Half life in cynomolgus monkey at 1 mg/kg, iv by LC/MS/MS analysis; format: ADME, organism-based, Macaca fascicularis; design: dose 1 mg/kg, route intravenous; conditions: in vivo; summary of the method: as §1
[16] = Clearance in CD rat at 1 mg/kg, iv by LC/MS/MS analysis; format: ADME, organism-based; design: dose 1 mg/kg, route intravenous; conditions: in vivo; summary of the method: as §1
Cytochrome P450 2D6 = Cytochrome P450 2D6 (Homo sapiens, UniProt P10635); experiment: Inhibition of CYP2D6 in human liver microsomes after 10 mins by LC/MS/MS analysis; format: ADME; summary of the method: as §2
[17] = Volume of distribution at steady state in CD rat at 1 mg/kg, iv by LC/MS/MS analysis; format: ADME, organism-based; design: dose 1 mg/kg, route intravenous; conditions: in vivo, read-out: Vdss; summary of the method: as §1
Cytochrome P450 2C9 = Cytochrome P450 2C9 (Homo sapiens, UniProt P11712); experiment: Inhibition of CYP2C9 in human liver microsomes after 10 mins by LC/MS/MS analysis; format: ADME; summary of the method: as §2
[18] = Oral bioavailability in CD-1 mouse at 5 mg/kg by LC/MS/MS analysis; format: ADME, organism-based; conditions: in vivo; summary of the method: as §3
[19] = Half life in beagle dog at 1 mg/kg, iv by LC/MS/MS analysis; format: ADME, organism-based, Canis lupus familiaris; design: dose 1 mg/kg, route intravenous; conditions: in vivo; summary of the method: as §1
[20] = AUC (0 to infinity) in cynomolgus monkey at 5 mg/kg, po by LC/MS/MS analysis; format: ADME, organism-based, Macaca fascicularis; design: time infinity, dose 5 mg/kg, route oral; conditions: plasma; summary of the method: as §3
[21] = Clearance in CD-1 mouse at 1 mg/kg, iv by LC/MS/MS analysis; format: ADME, organism-based; design: dose 1 mg/kg, route intravenous; conditions: in vivo; summary of the method: as §1
Cytochrome P450 2C19 = Cytochrome P450 2C19 (Homo sapiens, UniProt P33261); experiment: Inhibition of CYP2C19 in human liver microsomes after 10 mins by LC/MS/MS analysis; format: ADME; summary of the method: as §2
[22] = Volume of distribution at steady state in cynomolgus monkey at 1 mg/kg, iv by LC/MS/MS analysis; format: ADME, organism-based, Macaca fascicularis; design: dose 1 mg/kg, route intravenous; conditions: in vivo, read-out: Vdss; summary of the method: as §1
[23] = Plasma protein binding in beagle dog at 5 uM after 4 hrs by rapid equilibrium dialysis method; format: ADME, cell-free, Canis lupus familiaris; conditions: read-out: PPB (converted)
Hepatitis C virus [24] = experiment: Antiviral activity against Hepatitis C virus genotype 1b expressing NS4B V105M mutant infected in human HuH7 cells after 48 hrs by luciferase reporter gene assay; format: functional, organism-based, Hepacivirus hominis; conditions: Huh-7, 48 h
[25] = Aqueous solubility in fasted state simulated intestinal fluid at pH 6.5 by LC/UV analysis; format: physicochemical
[26] = Oral bioavailability in cynomolgus monkey at 5 mg/kg by LC/MS/MS analysis; format: ADME, organism-based, Macaca fascicularis; conditions: in vivo; summary of the method: as §3
Hepatitis C virus [27] = experiment: Antiviral activity against Hepatitis C virus genotype 1b infected in human HuH7 cells after 48 hrs by luciferase reporter gene assay; format: functional, organism-based, Hepacivirus hominis; conditions: Huh-7, 48 h
[28] = Clearance in cynomolgus monkey at 1 mg/kg, iv by LC/MS/MS analysis; format: ADME, organism-based, Macaca fascicularis; design: dose 1 mg/kg, route intravenous; conditions: in vivo; summary of the method: as §1
[29] = Volume of distribution at steady state in beagle dog at 1 mg/kg, iv by LC/MS/MS analysis; format: ADME, organism-based, Canis lupus familiaris; design: dose 1 mg/kg, route intravenous; conditions: in vivo, read-out: Vdss; summary of the method: as §1
[30] = Plasma protein binding in human at 5 uM after 4 hrs by rapid equilibrium dialysis method; format: ADME, cell-free; conditions: read-out: PPB (converted)
Hepatitis C virus [31] = experiment: Antiviral activity against Hepatitis C virus genotype 1b expressing NS4B H94N mutant infected in human HuH7 cells after 48 hrs by luciferase reporter gene assay; format: functional, organism-based, Hepacivirus hominis; conditions: Huh-7, 48 h
Liver microsome [32] = experiment: Drug metabolism in human liver microsomes assessed as generation of reactive metabolites at 10 uM after 30 mins by glutathione-trapping assay; format: ADME; conditions: 0.5 h; summary of the method: as §4
[33] = AUC (0 to infinity) in CD-1 mouse at 5 mg/kg, po by LC/MS/MS analysis; format: ADME, organism-based; design: time infinity, dose 5 mg/kg, route oral; conditions: plasma; summary of the method: as §3
[34] = AUC (0 to infinity) in CD rat at 5 mg/kg, po by LC/MS/MS analysis; format: ADME, organism-based; design: time infinity, dose 5 mg/kg, route oral; conditions: plasma; summary of the method: as §3
Huh-7 = experiment: Cytotoxicity against human HuH7 cells at 50 uM after 2 days by Cell Titer Glo assay; format: cell-based; conditions: huh-7, 48 h
Summary of the method: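 Huh7 cells were exposed to compound at 50 μM for 2 days and scored for cellular toxicity.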

Chain of Cytochrome P450 2C9 (P11712 whole entry): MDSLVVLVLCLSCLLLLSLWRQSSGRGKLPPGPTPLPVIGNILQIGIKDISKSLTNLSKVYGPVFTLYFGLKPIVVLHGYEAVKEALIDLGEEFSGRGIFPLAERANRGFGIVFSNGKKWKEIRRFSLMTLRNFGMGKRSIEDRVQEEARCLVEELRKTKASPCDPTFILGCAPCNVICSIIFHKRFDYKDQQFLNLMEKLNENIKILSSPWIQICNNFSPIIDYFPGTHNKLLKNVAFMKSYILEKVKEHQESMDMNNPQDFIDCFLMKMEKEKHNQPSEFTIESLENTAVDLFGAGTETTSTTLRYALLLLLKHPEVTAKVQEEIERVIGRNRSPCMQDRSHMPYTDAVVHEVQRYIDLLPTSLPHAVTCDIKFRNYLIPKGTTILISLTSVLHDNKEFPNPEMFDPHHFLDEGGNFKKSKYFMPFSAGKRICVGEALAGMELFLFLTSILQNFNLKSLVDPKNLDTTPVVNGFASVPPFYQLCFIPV
Chain of Cytochrome P450 2D6 (P10635 whole entry): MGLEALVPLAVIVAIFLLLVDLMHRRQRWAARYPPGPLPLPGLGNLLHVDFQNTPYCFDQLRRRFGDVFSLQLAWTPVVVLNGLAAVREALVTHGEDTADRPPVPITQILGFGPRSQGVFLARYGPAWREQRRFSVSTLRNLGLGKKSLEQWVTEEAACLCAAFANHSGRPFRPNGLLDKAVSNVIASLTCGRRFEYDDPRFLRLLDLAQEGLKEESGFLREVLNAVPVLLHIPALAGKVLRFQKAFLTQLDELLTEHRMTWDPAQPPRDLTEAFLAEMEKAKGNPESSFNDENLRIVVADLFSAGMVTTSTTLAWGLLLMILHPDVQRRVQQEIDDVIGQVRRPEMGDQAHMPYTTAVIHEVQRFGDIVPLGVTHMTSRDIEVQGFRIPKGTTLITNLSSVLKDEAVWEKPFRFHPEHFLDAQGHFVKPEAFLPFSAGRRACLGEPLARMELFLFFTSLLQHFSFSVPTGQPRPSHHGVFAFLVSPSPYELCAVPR
Chain of Cytochrome P450 2C19 (P33261 whole entry): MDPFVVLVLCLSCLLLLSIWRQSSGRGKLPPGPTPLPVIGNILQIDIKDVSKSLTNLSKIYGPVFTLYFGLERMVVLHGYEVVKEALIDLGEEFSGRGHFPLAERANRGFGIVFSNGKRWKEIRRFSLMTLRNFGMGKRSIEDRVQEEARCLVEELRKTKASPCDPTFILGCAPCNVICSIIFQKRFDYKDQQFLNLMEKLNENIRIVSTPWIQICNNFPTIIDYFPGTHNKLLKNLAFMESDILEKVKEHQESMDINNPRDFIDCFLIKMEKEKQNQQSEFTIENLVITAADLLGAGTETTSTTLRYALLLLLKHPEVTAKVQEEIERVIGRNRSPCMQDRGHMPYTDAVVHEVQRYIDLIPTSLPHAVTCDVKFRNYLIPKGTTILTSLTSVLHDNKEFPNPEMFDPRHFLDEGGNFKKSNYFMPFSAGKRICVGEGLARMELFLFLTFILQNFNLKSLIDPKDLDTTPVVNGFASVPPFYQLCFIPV
Chain of Cytochrome P450 3A4 (P08684 whole entry): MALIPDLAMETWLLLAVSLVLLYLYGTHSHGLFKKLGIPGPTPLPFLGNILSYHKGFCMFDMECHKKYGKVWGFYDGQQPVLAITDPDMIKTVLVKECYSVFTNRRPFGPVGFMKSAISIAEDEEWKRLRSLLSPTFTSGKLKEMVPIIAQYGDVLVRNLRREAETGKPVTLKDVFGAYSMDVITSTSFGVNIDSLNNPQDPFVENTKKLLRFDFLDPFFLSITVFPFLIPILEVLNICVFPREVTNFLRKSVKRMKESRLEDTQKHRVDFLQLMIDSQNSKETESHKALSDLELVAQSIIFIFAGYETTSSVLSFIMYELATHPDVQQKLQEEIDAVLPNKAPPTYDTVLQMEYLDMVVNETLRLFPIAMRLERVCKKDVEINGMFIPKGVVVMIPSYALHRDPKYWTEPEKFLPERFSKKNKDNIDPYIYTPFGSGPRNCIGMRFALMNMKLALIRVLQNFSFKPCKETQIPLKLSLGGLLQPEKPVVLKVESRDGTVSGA

O=C(c1nn2c(C(F)(F)F)cc(C3CC3)cc2c1Cl)N1CCN([C@H]2C[C@@H]3C[C@@H]3[C@@H]2O)C(=O)C1
half-life [1]: 0.4 h
fraction unbound at 4 h, 5 µM [2]: 0.04
IC50 (Cytochrome P450 3A4): > 20000 nM
Vd [3]: 0.6 L/kg
bioavailability [4]: 92%
bioavailability [5]: > 100%
IC50 (Cytochrome P450 1A2): > 20000 nM
half-life [6]: 2 h
chromatographic logD [7]: 4.6
AUC(0-inf) [8]: 25000 ng·h/mL
EC50 (Hepatitis C virus [9]): 0.6 nM
Stability (Liver microsome [10]): Stable
IC50 [11]: 8 nM
fraction unbound at 4 h, 5 µM [12]: 0.09
clearance [13]: 6 mL/min/kg
fraction unbound at 4 h, 5 µM [14]: 0.03
half-life [15]: 4 h
clearance [16]: 25 mL/min/kg
IC50 (Cytochrome P450 2D6): > 20000 nM
Vd [17]: 2 L/kg
IC50 (Cytochrome P450 2C9): > 20000 nM
bioavailability [18]: 12%
half-life [19]: 2 h
AUC(0-inf) [20]: 25000 ng·h/mL
clearance [21]: 19 mL/min/kg
IC50 (Cytochrome P450 2C19): > 20000 nM
Vd [22]: 0.7 L/kg
fraction unbound at 4 h, 5 µM [23]: 0.07
EC50 (Hepatitis C virus [24]): 38 nM
solubility [25]: 310 µg/mL (≈ 642 µM)
bioavailability [26]: 97%
EC50 (Hepatitis C virus [27]): 0.3 nM
clearance [28]: 3 mL/min/kg
Vd [29]: 0.7 L/kg
fraction unbound at 4 h, 5 µM [30]: 0.06
EC50 (Hepatitis C virus [31]): 5 nM
Stability (Liver microsome [32]): Stable
AUC(0-inf) [33]: 1000 ng·h/mL
AUC(0-inf) [34]: 3100 ng·h/mL

O=C(c1nn2c(C(F)(F)F)cc(C3CC3)cc2c1Cl)N1CCN([C@H]2CC[C@H](O)CC2)C(=O)C1
chromatographic logD [7]: 4.1
Activity (Huh-7): Non-toxic
EC50 (Hepatitis C virus [9]): 0.3 nM
IC50 [11]: 12 nM
EC50 (Hepatitis C virus [24]): 310 nM
EC50 (Hepatitis C virus [27]): 2 nM
EC50 (Hepatitis C virus [31]): 32 nM
